Experimental data published in PMC8864714 (Chemical Science, 2022).
Converted amounts (≈) assume the structure as drawn. Bridge positions count the residues as written; N and C are the ends. Square brackets hold non-standard residues; d marks the D form. I, II: the chains in the order shown. * marks the point of attachment. Ac6c = NC1(C(=O)O)CCCCC1; NHNH2 = NN*

How the values were obtained:
[1] = tested on: panel of Gram-negative pathogens; experiment: Antibacterial testing, statements in words; assay type: cell-based; settings: Table S2
FADDI-KP028 (MDR) = experiment: MIC antibacterial assay; assay type: cell-based, K. pneumoniae
How it was run: (§1)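 Broth assay in 100% Mueller Hinton broth. Test compound was serially diluted from 250 to 4 μg ml−1 and mixed 1:1 by volume with a bacterial suspension of 2 × 10^6 cells per ml, then incubated 90 min at 37 °C. MIC was obtained by plotting maximal growth against concentration (Lambert and Pearson method). Run twice in duplicate; mean ± SD.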

[2] = tested on: FADDI-AB156 (colistin-resistant, rifampin-resistant & MDR, XDR); experiment: MIC antibacterial assay; assay type: cell-based, A. baumannii; settings: for MIC, FADDI-AB156: 100% MHB, 90 min, 37 °C, twice in duplicate, mean ± SD
How it was run: as §1

A. baumannii 19606 = experiment: Minimum bactericidal concentration; assay type: cell-based, Acinetobacter baumannii
A. baumannii ATCC 19606 = experiment: MIC antibacterial assay; assay type: cell-based, Acinetobacter baumannii; settings: for MIC, A. baumannii 19606: 100% MHB, 90 min, 37 °C, twice in duplicate, mean ± SD
E. coli ATCC 25922 = experiment: MIC antibacterial assay; assay type: cell-based, Escherichia coli
K. pneumoniae ATCC 13883 = experiment: MIC antibacterial assay; assay type: cell-based, Klebsiella pneumoniae
A. baumannii culture = experiment: Peptide stability in bacterial culture; assay type: in vitro ADME; settings: 90 min incubation with A. baumannii culture
[3] = 100% MHB, 90 min, 37 °C, twice in duplicate, mean ± SD

Molecule: Fc1c(F)c(F)c(-c2c(F)c(F)c(F)c(F)c2F)c(F)c1F [Decafluorobiphenyl]
- antibacterial activity of the linkers alone [1]: no antibacterial activity

Molecule: CNC(C)C1CCC(N)C(OC2C(N)CC(N)C(OC3OCC(C)(O)C(NC)C3O)C2O)O1 (centres unmarked) [Gentamicin]
- MIC (FADDI-KP028 (MDR); Klebsiella pneumoniae, 1.5 h, read-out: MIC, FADDI-KP028): > 250 µg/mL
- MIC ([2]; Acinetobacter baumannii, 1.5 h, read-out: MIC, FADDI-AB156): > 250 µg/mL
- MBC (A. baumannii 19606; Acinetobacter baumannii, 19606, read-out: Bactericidal MBC, A. baumannii 19606): 4.6 ± 0.3 µg/mL (≈ 9.63 µM)
- MIC (A. baumannii ATCC 19606; Acinetobacter baumannii, ATCC19606, 1.5 h, read-out: MIC, A. baumannii 19606): 2.7 ± 0.2 µg/mL (≈ 5.65 µM)
- MIC (E. coli ATCC 25922; Escherichia coli, ATCC25922, 1.5 h, read-out: MIC, E. coli 25922): 0.9 ± 0.1 µg/mL (≈ 1.88 µM)
- MIC (K. pneumoniae ATCC 13883; Klebsiella pneumoniae, ATCC13883, 1.5 h, read-out: MIC, K. pneumoniae 13883): 0.1 ± 0.05 µg/mL (≈ 0.209 µM)

Molecule: Fc1c(F)c(F)c(F)c(F)c1F [Hexafluorobenzene]
- antibacterial activity of the linkers alone [1]: no antibacterial activity

Molecule: Colistin
- MIC, FADDI-AB156 [2]: 12.6 ± 1.6 (10.9) μg ml^−1
- Bactericidal MBC, A. baumannii 19606 (A. baumannii 19606; CFU assay, twice in duplicate, mean ± SD): 0.8 ± 0.02 (0.7) μg ml^−1
- MIC, A. baumannii 19606 (A. baumannii ATCC 19606): 0.5 ± 0.04 (0.4) μg ml^−1

Molecule: I: H-[Ac6c]RPDKPRPYLPRPRPPRPVRC-NHNH2 / II: H-[Ac6c]RPDKPRPYLPRPRPPRPVRC-NHNH2 (disulfide I:21-II:21) [compound 2]
- MIC, FADDI-KP028 (FADDI-KP028 (MDR); [3]): 111.3 ± 0.3 (21.5) μg ml^−1
- MIC, FADDI-AB156 [2]: 59.2 ± 0.2 (11.4) μg ml^−1
- peptide stability in A. baumannii culture (RP-HPLC trace) (A. baumannii culture): reduced
- MIC, A. baumannii 19606 (A. baumannii ATCC 19606): 30.8 ± 3.3 (5.9) μg ml^−1
- MIC, E. coli 25922 (E. coli ATCC 25922; [3]): 3.1 ± 0.1 (0.6) μg ml^−1
- MIC, K. pneumoniae 13883 (K. pneumoniae ATCC 13883; [3]): 5.1 ± 0.8 (1.0) μg ml^−1
